Laboratory results published in ChEMBL document CHEMBL1152865, “Synthesis and antimycobacterial activities of novel 6-nitroquinolone-3-carboxylic acids” (Eur J Med Chem, 2009).
Values after ≈ are worked out from the molar mass of the structure shown.

What was measured:
Mus musculus [1] = test: Phototoxicity in Swiss albino mouse exposed to 4 hrs of 18 J/cm'2 UV light irradiation assessed as erythema at 140 mg/kg, po; format: organism-based; parameters: dose 140 mg/kg, route oral; conditions: in vivo
Procedure, shortened: (§1)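 Female Swiss albino mice about 2 months old, 20-25 g, fasted at least 18 h, six per group. Single oral gavage of 140 mg/kg; vehicle 0.5% aqueous sodium carboxymethylcellulose at 10 ml/kg; lomefloxacin HCl 140 mg/kg as positive control. UVA for 4 h (about 18 J/cm²) from dosing. Both ears scored for erythema, edema and thickness pre-dose, at 4 h, and at about 24, 48, 72 and 96 h.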

Mus musculus [2] = test: Phototoxicity in Swiss albino mouse exposed to 4 hrs of 18 J/cm'2 UV light irradiation assessed as erythema at 140 mg/kg, po after 48 hrs; format: organism-based; parameters: dose 140 mg/kg, route oral; conditions: in vivo; procedure, shortened: as §1
Mus musculus [3] = test: Phototoxicity in Swiss albino mouse exposed to 4 hrs of 18 J/cm'2 UV light irradiation assessed as ear thickness at 140 mg/kg, po after 24 hrs; format: organism-based; parameters: dose 140 mg/kg, route oral; conditions: in vivo; procedure, shortened: as §1
Mus musculus [4] = test: Phototoxicity in Swiss albino mouse exposed to 4 hrs of 18 J/cm'2 UV light irradiation assessed as erythema at 140 mg/kg, po after 72 hrs; format: organism-based; parameters: dose 140 mg/kg, route oral; conditions: in vivo; procedure, shortened: as §1
Mus musculus [5] = test: Phototoxicity in Swiss albino mouse exposed to 18 J/cm'2 UV light irradiation assessed as ear thickness at 140 mg/kg, po; format: organism-based; parameters: dose 140 mg/kg, route oral; conditions: in vivo; procedure, shortened: as §1
[6] = Inhibition of Mycobacterium smegmatis DNA gyrase assessed as inhibition of relaxed circular pUC18 supercoiling activity by agarose gel electrophoresis; parameters: species or system Mycolicibacterium smegmatis
Procedure, shortened: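 Gyrase purified from M. smegmatis, pre-incubated with compound in DMSO. Then 400 ng relaxed pUC18 added in 35 mM Tris-HCl pH 7.5, 5 mM MgCl2, 25 mM potassium glutamate, 2 mM spermidine, 2 mM ATP, BSA, yeast tRNA and 5% glycerol. Incubated 30 min at 37 °C; read-out by agarose gel electrophoresis. Ciprofloxacin and 5% DMSO reactions run as controls.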

Mus musculus [7] = test: Phototoxicity in Swiss albino mouse assessed as ear thickness at 140 mg/kg, po measured after 4 hrs of 18 J/cm'2 UV light irradiation; format: organism-based; parameters: dose 140 mg/kg, route oral; conditions: in vivo; procedure, shortened: as §1
Mus musculus [8] = test: Phototoxicity in Swiss albino mouse assessed as erythema at 140 mg/kg, po after 4 hrs of 18 J/cm'2 UV light irradiation; format: organism-based; parameters: dose 140 mg/kg, route oral; conditions: in vivo; procedure, shortened: as §1
[9] = Cytotoxicity against african green monkey Vero cells after 72 hrs by MTT assay; format: cell-based; conditions: chlorocebus sabaeus
Procedure, shortened: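 Cells exposed to compound for 72 h; viability from cellular MTT conversion to formazan; CC50 derived.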

Mus musculus [10] = test: Phototoxicity in Swiss albino mouse exposed to 4 hrs of 18 J/cm'2 UV light irradiation assessed as ear thickness at 140 mg/kg, po after 96 hrs; format: organism-based; parameters: dose 140 mg/kg, route oral; conditions: in vivo; procedure, shortened: as §1
Mus musculus [11] = test: Phototoxicity in Swiss albino mouse exposed to 4 hrs of 18 J/cm'2 UV light irradiation assessed as ear thickness at 140 mg/kg, po after 48 hrs; format: organism-based; parameters: dose 140 mg/kg, route oral; conditions: in vivo; procedure, shortened: as §1
Mus musculus [12] = test: Phototoxicity in Swiss albino mouse exposed to 4 hrs of 18 J/cm'2 UV light irradiation assessed as erythema at 140 mg/kg, po after 24 hrs; format: organism-based; parameters: dose 140 mg/kg, route oral; conditions: in vivo; procedure, shortened: as §1
[13] = tested on: Mycolicibacterium smegmatis; test: Antibacterial activity against Mycobacterium smegmatis ATCC 14468 by agar dilution method; format: functional
Procedure, shortened: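 Agar dilution on Middlebrook 7H11 agar with OADC supplement, following an NCCLS-type procedure; MIC read in duplicate.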

[14] = tested on: Mycobacterium tuberculosis; test: Antibacterial activity against Mycobacterium tuberculosis H37Rv by agar dilution method; format: functional
Procedure, shortened: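 Agar dilution in Middlebrook 7H11 agar supplemented with OADC, following an approach similar to NCCLS guidance. MIC determined in duplicate.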

[15] = tested on: Mycobacterium tuberculosis; test: Antimycobacterial activity against Mycobacterium tuberculosis ATCC 35801 infected in CD1 mouse assessed as bacterial load in spleen at 50 mg/kg, ip administered 10 days postinfection for 10 days measured after 35 days of infection; format: functional; conditions: route intraperitoneal
Procedure, shortened: (§2)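 Six-week-old female CD-1 mice, six per group, infected intravenously via the caudal vein with approximately 10⁷ viable M. tuberculosis ATCC 35801. Intraperitoneal treatment ran days 10–20 post-infection. At day 35, spleen and right lung were homogenized, serially 10-fold diluted and plated on 7H10 agar, incubated 37 °C, 4 weeks. Log CFU compared with vehicle-treated controls.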

Mus musculus [16] = test: Phototoxicity in Swiss albino mouse exposed to 4 hrs of 18 J/cm'2 UV light irradiation assessed as ear thickness at 140 mg/kg, po after 72 hrs; format: organism-based; parameters: dose 140 mg/kg, route oral; conditions: in vivo; procedure, shortened: as §1
Mus musculus [17] = test: Phototoxicity in Swiss albino mouse exposed to 4 hrs of 18 J/cm'2 UV light irradiation assessed as erythema at 140 mg/kg, po after 96 hrs; format: organism-based; parameters: dose 140 mg/kg, route oral; conditions: in vivo; procedure, shortened: as §1
[18] = tested on: Mycobacterium tuberculosis; test: Antimycobacterial activity against Mycobacterium tuberculosis ATCC 35801 infected in CD1 mouse assessed as bacterial load in lungs at 50 mg/kg, ip administered 10 days postinfection for 10 days measured after 35 days of infection; format: functional; conditions: route intraperitoneal; procedure, shortened: as §2
[19] = tested on: Mycobacterium tuberculosis; test: Antimycobacterial activity against Mycobacterium tuberculosis ATCC 35801 infected in CD1 mouse assessed as bacterial load in spleen at 25 mg/kg, ip administered 10 days postinfection for 10 days measured after 35 days of infection; format: functional; conditions: route intraperitoneal; procedure, shortened: as §2
[20] = tested on: Mycobacterium tuberculosis; test: Antimycobacterial activity against Mycobacterium tuberculosis ATCC 35801 infected in CD1 mouse assessed as bacterial load in lungs at 25 mg/kg, ip administered 10 days postinfection for 10 days measured after 35 days of infection; format: functional; conditions: route intraperitoneal; procedure, shortened: as §2

In the case of O=C(O)c1cn(C2CC2)c2cc(N3CCN(Cc4ccc5c(c4)OCO5)CC3)c([N+](=O)[O-])cc2c1=O, the Activity (Mus musculus [1]) is reported as “Non-toxic”, the Activity (Mus musculus [2]) is reported as “Non-toxic” and the Activity (Mus musculus [3]) is reported as 0.28 mm. For the same molecule, the Activity (Mus musculus [4]) was “Non-toxic”, the Activity (Mus musculus [5]) was 0.25 mm and the IC50 [6] was 30 µg/mL (≈ 60.9 µM). The Activity (Mus musculus [7]) was 0.27 mm, the Activity (Mus musculus [8]) was “Non-toxic” and the CC50 at 72 h [9] was 127 µM. The Activity (Mus musculus [10]) was 0.29 mm, the Activity (Mus musculus [11]) was 0.28 mm and the Activity (Mus musculus [12]) was “Non-toxic”. For the same molecule, the MIC [13] was 0.79 µM (≈ 0.389 µg/mL), the MIC [14] was 0.08 µM (≈ 0.0394 µg/mL) and the log10cfu [15] was 4.87. The Activity (Mus musculus [16]) was 0.31 mm, the Activity (Mus musculus [17]) was “Non-toxic” and the log10cfu [18] was 5.21.

For CN1CCN(c2cc3c(cc2[N+](=O)[O-])c(=O)c(C(=O)O)cn3C2CC2)CC1c1ccccc1 (stereo not given), the Activity (Mus musculus [1]) was “Non-toxic”, the Activity (Mus musculus [2]) was “Non-toxic” and the Activity (Mus musculus [3]) was 0.3 mm. For the same molecule, the Activity (Mus musculus [4]) was “Non-toxic”, the Activity (Mus musculus [5]) was 0.3 mm and the IC50 [6] was 30 µg/mL (≈ 66.9 µM). The Activity (Mus musculus [7]) was 0.31 mm, the Activity (Mus musculus [8]) was “Non-toxic” and the CC50 at 72 h [9] was 136 µM. The Activity (Mus musculus [10]) was 0.34 mm, the Activity (Mus musculus [11]) was 0.32 mm and the MIC [13] was 0.87 µM (≈ 0.39 µg/mL). For the same molecule, the MIC [14] was 0.2 µM (≈ 0.0897 µg/mL), the Activity (Mus musculus [16]) was 0.32 mm and the Activity (Mus musculus [17]) was “Non-toxic”.

For COc1c(N2CCNC(C)C2)c(F)cc2c(=O)c(C(=O)O)cn(C3CC3)c12 (stereo not given) [GATIFLOXACIN], the CC50 at 72 h [9] was greater than 155 µM, the MIC [13] was 2.08 µM (≈ 0.781 µg/mL) and the MIC [14] was 1.04 µM (≈ 0.39 µg/mL). It also gave a log10cfu [15] of 6.92 and a log10cfu [18] of 6.02.

NNC(=O)c1ccncc1 [ISONIAZID] showed a log10cfu [19] of 4.71, a CC50 at 72 h [9] greater than 456 µM and an MIC [13] of 45.6 µM (≈ 6.25 µg/mL). For the same molecule, the log10cfu [20] was 5.86 and the MIC [14] was 0.36 µM (≈ 0.0494 µg/mL).

With CCn1cc(C(=O)O)c(=O)c2cc(F)c(N3CCNC(C)C3)c(F)c21 (stereo not given) [LOMEFLOXACIN] the Activity (Mus musculus [1]) was “Non-toxic”, the Activity (Mus musculus [2]) was “Toxic” and the Activity (Mus musculus [3]) was 0.48 mm. The Activity (Mus musculus [4]) was “Toxic”, the Activity (Mus musculus [5]) was 0.31 mm and the Activity (Mus musculus [7]) was 0.4 mm. The Activity (Mus musculus [8]) was “Toxic”, the Activity (Mus musculus [10]) was 0.6 mm and the Activity (Mus musculus [11]) was 0.53 mm. For the same molecule, the Activity (Mus musculus [12]) was “Toxic”, the Activity (Mus musculus [16]) was 0.64 mm and the Activity (Mus musculus [17]) was “Toxic”.
